# Results: ChEMBL document CHEMBL1795235, “Quercetin diacylglycoside analogues showing dual inhibition of DNA gyrase and topoisomerase IV as novel antibacterial agents” (J Med Chem, 2011)
# Assays:
# Staphylococcus aureus [1] = assay: Antibacterial activity against methicillin-resistant Staphylococcus aureus OM481 after 24 hrs by microdilution method; assay type: functional; details: OM481, 24 h
# Method in brief: (§1)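 Broth microdilution in Mueller-Hinton broth with 0.85% NaCl, inoculum about 10^5 CFU per 100 μL. Compounds were diluted in water from 25.6 mg/mL stocks to final 2-fold series of 0.062–128 μg/mL. Plates were incubated 24 h at 35 °C. MIC was the lowest concentration at which all triplicate wells were clear, from three independent determinations.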
# [2] = Inhibition of Escherichia coli DNA topoisomerase 4 subunit ParC/DNA topoisomerase 4 subunit ParE-mediated decatenation of kDNA by densitometry
# Method in brief: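 Purchased E. coli topoIV kit enzyme, one unit with 200 ng kDNA, 37 °C, 30 min. Buffer: 50 mM HEPES-KOH pH 7.6, 5 mM magnesium acetate, 100 mM potassium glutamate, 10 mM DTT, 1 mM ATP, 40% glycerol. Gel on 1.0% agarose in TAE. IC50 of decatenation from densitometry by interpolation equation, at least three determinations.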
# [3] = Inhibition of Staphylococcus aureus DNA Topoisomerase 4-mediated decatenation of kDNA after 30 mins by densitometry
# Method in brief: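 Purchased S. aureus topoIV, one unit with 200 ng kDNA, 37 °C, 30 min. Products resolved on 1.0% agarose in TAE. IC50 of decatenation from densitometry by interpolation equation, at least three determinations.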
# Staphylococcus aureus [4] = assay: Antibacterial activity against methicillin-resistant Staphylococcus aureus OM584 after 24 hrs by microdilution method; assay type: functional; details: OM584, 24 h; method in brief: as §1
# Staphylococcus aureus [5] = assay: Antibacterial activity against methicillin-susceptible Staphylococcus aureus 209P after 24 hrs by microdilution method; assay type: functional; method in brief: as §1
# Enterococcus [6] = assay: Antibacterial activity against vancomycin resistant Enterococcus NCTC 12201 after 24 hrs by microdilution method; assay type: functional; details: NCTC 12201, 24 h; method in brief: as §1
# Enterococcus [7] = assay: Antibacterial activity against vancomycin resistant Enterococcus FN-1 after 24 hrs by microdilution method; assay type: functional; details: FN-1, 24 h; method in brief: as §1
# Staphylococcus aureus [8] = assay: Antibacterial activity against methicillin-resistant Staphylococcus aureus N315 after 24 hrs by microdilution method; assay type: functional; details: N315, 24 h; method in brief: as §1
# Streptococcus pneumoniae = assay: Antibacterial activity against Streptococcus pneumoniae R6 after 24 hrs by microdilution method; assay type: functional; details: R6, 24 h
# Method in brief: (§2)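 Broth microdilution in Mueller-Hinton broth with 0.85% NaCl, inoculum about 10^5 CFU per 100 μL. Compounds diluted from 25.6 mg/mL stocks in water to 2-fold series, final 0.062–128 μg/mL. […] Three independent determinations.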
# Staphylococcus aureus [9] = assay: Antibacterial activity against vancomycin-intermediate Staphylococcus aureus Mu50 after 24 hrs by microdilution method; assay type: functional; details: Mu50, 24 h; method in brief: as §1
# Staphylococcus aureus [10] = assay: Antibacterial activity against methicillin-resistant Staphylococcus aureus COL after 24 hrs by microdilution method; assay type: functional; method in brief: as §1
# Pseudomonas aeruginosa = assay: Antibacterial activity against Pseudomonas aeruginosa PAO1 after 24 hrs by microdilution method; assay type: functional; details: PAO1, 24 h; method in brief: as §2
# Escherichia coli = assay: Antibacterial activity against Escherichia coli K-12 after 24 hrs by microdilution method; assay type: functional; details: K-12, 24 h; method in brief: as §2
# [11] = Inhibition of Escherichia coli DNA gyrase assessed as inhibition of pBR322 supercoiling by densitometry
# Method in brief: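 One unit of E. coli gyrase with 0.5 μg relaxed pBR322 DNA, 37 °C, 30 min. Stopped with sucrose/EDTA dye, run on 1.0% agarose in TAE. IC50 from densitometry via log-interpolation equation.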
SMILES,MIC (Staphylococcus aureus [1]) [µg/mL],IC50 [2] [µM],IC50 [3] [µM],MIC (Staphylococcus aureus [4]) [µg/mL],MIC (Staphylococcus aureus [5]) [µg/mL],MIC (Enterococcus [6]) [µg/mL],MIC (Enterococcus [7]) [µg/mL],MIC (Staphylococcus aureus [8]) [µg/mL],MIC (Streptococcus pneumoniae) [µg/mL],MIC (Staphylococcus aureus [9]) [µg/mL],MIC (Staphylococcus aureus [10]) [µg/mL],MIC (Pseudomonas aeruginosa) [µg/mL],MIC (Escherichia coli) [µg/mL],IC50 [11] [µM]
O=C(O[C@H]1[C@H](Oc2c(-c3ccc(O)c(O)c3)oc3cc(O)cc(O)c3c2=O)O[C@H](CO)[C@@H](O)[C@@H]1OC(=O)c1ccc(F)cc1)c1ccc(F)cc1,2,10.8,1.21,2,1,4,2,1,1,1,4,,,
CO[C@@H]1[C@@H](OC(N)=O)[C@@H](O)[C@H](Oc2ccc3c(O)c(NC(=O)c4ccc(O)c(CC=C(C)C)c4)c(=O)oc3c2C)OC1(C)C [NOVOBIOCIN],0.25,0.11,,0.25,0.13,2,> 128,0.13,0.25,8,0.25,8,8,
O=C(CCc1ccc(F)cc1)O[C@H]1[C@H](Oc2c(-c3ccc(O)c(O)c3)oc3cc(O)cc(O)c3c2=O)O[C@H](CO)[C@@H](O)[C@@H]1OC(=O)CCc1ccc(F)cc1,2,10.4,0.69,2,0.25,1,1,0.25,0.5,1,1,,,
Cc1ccc(CCC(=O)O[C@H]2[C@H](Oc3c(-c4ccc(O)c(O)c4)oc4cc(O)cc(O)c4c3=O)O[C@H](CO)[C@@H](O)[C@@H]2OC(=O)CCc2ccc(C)cc2)cc1,2,11.6,2.02,2,1,4,2,1,1,1,4,,,
CCOc1ccc(CCC(=O)O[C@H]2[C@H](Oc3c(-c4ccc(O)c(O)c4)oc4cc(O)cc(O)c4c3=O)O[C@H](CO)[C@@H](O)[C@@H]2OC(=O)CCc2ccc(OCC)cc2)cc1,2,> 12,3.02,2,1,4,2,1,1,1,4,,,
CCCc1ccc(C(=O)O[C@H]2[C@H](Oc3c(-c4ccc(O)c(O)c4)oc4cc(O)cc(O)c4c3=O)O[C@H](CO)[C@@H](O)[C@@H]2OC(=O)c2ccc(CCC)cc2)cc1,2,11.8,1.83,2,1,4,2,1,1,1,4,,,
CC(=O)OC[C@H]1O[C@@H](Oc2c(-c3ccc(O)c(O)c3)oc3cc(O)cc(O)c3c2=O)[C@H](OC(C)=O)[C@@H](OC(C)=O)[C@H]1OC(C)=O,32,,,32,64,32,32,64,64,64,128,> 128,> 128,
CCOc1ccc(C(=O)O[C@H]2[C@H](Oc3c(-c4ccc(O)c(O)c4)oc4cc(O)cc(O)c4c3=O)O[C@H](CO)[C@@H](O)[C@@H]2OC(=O)c2ccc(OCC)cc2)cc1,2,11,1.98,2,1,4,2,1,1,1,4,,,
O=C(Cc1ccc(F)cc1)O[C@H]1[C@H](Oc2c(-c3ccc(O)c(O)c3)oc3cc(O)cc(O)c3c2=O)O[C@H](CO)[C@@H](O)[C@@H]1OC(=O)Cc1ccc(F)cc1,2,10.1,1.45,2,1,4,2,1,1,1,4,,,
CN[C@H](CC(C)C)C(=O)N[C@H]1C(=O)N[C@@H](CC(N)=O)C(=O)N[C@H]2C(=O)N[C@H]3C(=O)N[C@H](C(=O)N[C@H](C(=O)O)c4cc(O)cc(O)c4-c4cc3ccc4O)[C@H](O)c3ccc(c(Cl)c3)Oc3cc2cc(c3O[C@@H]2O[C@H](CO)[C@@H](O)[C@H](O)[C@H]2O[C@H]2C[C@](C)(N)[C@H](O)[C@H](C)O2)Oc2ccc(cc2Cl)[C@H]1O [VANCOMYCIN],0.25,,,0.25,0.25,> 128,> 128,0.25,0.25,8,0.25,,,
CCn1cc(C(=O)O)c(=O)c2cc(F)c(N3CCNCC3)cc21 [NORFLOXACIN],64,,3.5,128,0.5,4,> 128,2,0.25,> 128,1,0.25,0.25,0.09
O=C(CCc1ccc(O)cc1)O[C@H]1[C@H](Oc2c(-c3ccc(O)c(O)c3)oc3cc(O)cc(O)c3c2=O)O[C@H](CO)[C@@H](O)[C@@H]1OC(=O)CCc1ccc(O)cc1,2,11.8,1.98,2,1,4,2,1,1,1,4,,,
CC1O[C@H](Oc2c(-c3ccc(O)cc3)oc3cc(O)cc(O)c3c2=O)[C@@H](OC(=O)/C=C/c2ccc(O)cc2)[C@@H](O)[C@@H]1OC(=O)/C=C/c1ccc(O)cc1 (some centres undefined),1,,2.7,2,0.5,4,8,1,,,1,> 128,> 128,3.11
